# In the library only some 2.1% were active in any assay of this set; here they are far more common.
# PAX8 reporter – inhibitors of PAX8-driven TPO luciferase reporter, primary screen, RMG-I cells, single concentration; inhibition, % at 12.6 µM; 1.2% of 360,000 active; SteadyGlo, 24 h; AID 652154, 2013;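 active = mean replicate inhibition at least 60% with every replicate also reaching 60%; inconclusive = only one of the two criteria is met; inactive = mean below 60% and not all replicates reaching 60%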;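 note: luciferase light reporting Pax8 driven TPO promoter activity; plate controls were median of neutral control wells for no effect and mitoxantrone controls for full effect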
# EBV LMP1 NFkB – EBV LMP1-driven NF-kappaB luciferase reporter inhibitors, primary screen, cell-based, luminescence, single point. AID 504558, 2011. LMP1-induced NF-kappaB luciferase reporter cells. inhibition, % at 12.5 µM. 0.69% of 350,000 active; in the data active = inhibition above about 41%; inconclusive = no clear call, values can overlap the other calls;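 note: 0% = neutral control wells and 100% = reference inhibitor control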
# EWS-Fli inh – EWS/Fli-driven NR0B1 reporter inhibitors, primary screen, A673 cells, NR0B1 luciferase, luminescence, MLPCN library; viability-normalised; inhibition, % at 12.6 µM; 0.67% of 350,000 active; AID 651661, 2012;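 active = mean inhibition of at least 50% after viability correction, with every replicate also passing that limit; inconclusive = mean reaches 50% but only one of two replicates passes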;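 note: firefly luciferase signal divided by Alamar Blue viability fluorescence both relative to DMSO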
# FN deposition inh – inhibitors of fibronectin matrix deposition, primary screen, AH1F cells, Alexa488-fibronectin fluorescence, plate reader. 0.086% of 350,000 active. inhibition, % at 12.6 µM. AID 743247, 2014. AH1F fibroblasts, overnight;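 active = mean inhibition across replicates of 30% or more, regardless of how many single replicates reach that level; inconclusive = mean under 30% yet at least half of replicates reach 30%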;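 note: positive control wells lacked labelled fibronectin entirely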
#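 test system = AH1F fibroblasts assembling fluorescent fibronectin matrix | quantity = 10000 AH1F cells per well | buffer or medium = DMEM plus 2% serum, read in PBS | doses = single dose, pinned | incubation = 1 h cell attachment, overnight exposure to compound and label | detection = fluorescence at 485 nm excitation, 525 nm emission | read-out basis = inhibition from reduced deposited-fibronectin fluorescence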
# Shn3 3UTR inh – reduction of Shn3 3'UTR firefly luciferase signal, primary screen, Schnurri-3 inhibitor project, cell-based, Clone20 osteoblasts, set 2; inhibition, % at 12.5 µM; 0.52% of 360,000 active; Clone20 osteoblast Shn3 3'UTR firefly luciferase, 24 h; AID 588674, 2011;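 active = mean inhibition of at least 75% with every replicate also reaching 75%; inconclusive = mean inhibition at least 75% but some replicate below; inactive = mean inhibition below 75%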;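 note: 0% = median of neutral control wells and 100% = pilot-screen positive control compound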
# aSyn UTR inh – MLPCN primary screen, SNCA 5' untranslated region; alpha-synuclein 5'UTR reporter, inhibitor activity; inhibition, % (tested at 7.5 µM); 0.82% of 300,000 active; in the data active = inhibition above about 60%; inconclusive = no clear call, values can overlap the other calls;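 note: H4 neuroglioblastoma cells stably carrying SNCA 5'UTR luciferase fusion; 0% = DMSO wells and 100% = positive control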
# * = called active by the depositor; ? = inconclusive; / = no result shown.
SMILES,PAX8 reporter,EBV LMP1 NFkB,EWS-Fli inh,FN deposition inh,Shn3 3UTR inh,aSyn UTR inh
Cc1cc(C(=O)N/N=C/c2ccc([N+](=O)[O-])s2)n[nH]1,11,0,37,-4,/,79*
CC(C)N1CCN(c2ccc(OCC3COC(Cn4cncn4)(c4ccc(Cl)cc4Cl)O3)cc2)CC1 (stereo unspecified),-13,-4,-8,0,95*,/
C[C@H](CO)N1C[C@H](C)[C@H](CN(C)S(=O)(=O)c2cn(C)cn2)OCCCC[C@H](C)Oc2ccc(NC(=O)CCC(F)(F)F)cc2C1=O,-17,/,-1,/,/,/
O=C(CCC(=O)NNC(=O)Nc1cccc(Cl)c1)NCc1ccccc1,7,42*,14,/,1,16
Cc1ccc(S(=O)(=O)Nc2ccc3c(c2)C(=O)N([C@H](C)CO)C[C@H](C)[C@H](CN(C)Cc2ccc(Cl)c(Cl)c2)OCCCC[C@@H](C)O3)cc1,45,/,-19,-18,/,/
Cc1occc1C(=O)Nc1sccc1C(N)=O,-38,-1,-21,/,-10,-46
C[C@@H]1CCCCO[C@@H](CN(C)Cc2ccc(Cl)c(Cl)c2)[C@H](C)CN([C@H](C)CO)C(=O)c2cc(NC(=O)Nc3ccccc3)ccc2O1,90*,/,5,-10,/,/
COc1ccc(CNC(=O)C[C@@H]2C[C@@H]3c4cc(NC(=O)NC5CCCC5)ccc4O[C@@H]3[C@H](CO)O2)cc1,/,/,1,/,/,/
CCOc1ccc(C2=Nn3c(nnc3-c3ccccc3OC)SC2)cc1,95*,4,/,/,39,109*
COc1ccc2c3c([nH]c2c1)[C@H](CO)N(C(=O)CN(C)C)CC31CN(Cc2ccccc2)C1,/,/,-15,/,/,/
NC(=O)c1oc2ccccc2c1NC(=O)c1ccc([N+](=O)[O-])o1,74*,4,49,4,58,100*
C[C@@H]1CN([C@@H](C)CO)C(=O)Cc2cc(NC(=O)Cc3cn(C)c4ccccc34)ccc2O[C@H]1CN(C)S(=O)(=O)c1ccc(Cl)cc1,26,/,-7,/,/,/
CCN(CC)S(=O)(=O)c1ccc(N/N=C(\C)c2ccc(OC)cc2O)nc1,46,32,-8,9,91*,78*
O=C(Nc1ccc2nc(-c3ccco3)c(-c3ccco3)nc2c1)NC1CC1,/,-3,/,/,-4,-65
CCCNC(=O)c1ccc2snnc2c1,/,-5,/,/,6,12
O=C(c1ccc(F)cc1)N1CC(=O)N2[C@H](CO)[C@H](c3ccc(-c4ccccc4)cc3)[C@H]2C1,14,/,-12,/,/,/
O=C(c1cccnc1)N1C[C@H]2[C@@H](c3ccccc31)[C@H](CO)N2CC1CCCCC1,6,/,-2,/,/,/
CO[C@H]1CN(C)C(=O)c2cc(NC(C)=O)ccc2OC[C@H](C)N(Cc2nccs2)C[C@H]1C,/,/,-2,-4,/,/
C/C(=N\NC(=O)c1cc(C)nc2ccccc12)c1ccncc1,1,-1,/,/,6,-12
CCCC#Cc1ccc([C@H]2[C@@H](CO)N(S(C)(=O)=O)[C@H]2C#N)cc1,3,/,0,6,/,/
Cc1c(S(=O)(=O)N2CCN(C(=O)c3ccco3)CC2)c(=O)n(C)c(=O)n1C,/,1,0,5,-18,0
COC(=O)c1ccccc1NC(=O)CC(=O)Nc1ccccc1C(=O)OC,3,50*,3,-1,0,-64
O=C(c1nn2c(C(F)(F)F)cc(-c3cccs3)nc2c1Br)N1CCCc2ccccc21,29,-8,/,9,19,82*
CCC(=O)NC(c1ccco1)c1cc(Br)c2cccnc2c1O (stereo unspecified),35,/,13,7,38,/
Fc1ccc(-c2csc3ncnc(N4CCc5ccccc5C4)c23)cc1,70*,12,8,-5,36,38
SMILES,PAX8 reporter,EBV LMP1 NFkB,EWS-Fli inh,FN deposition inh,Shn3 3UTR inh,aSyn UTR inh
Cc1cc(C)nc(N/N=C/c2cccc3ccccc23)n1,82*,-6,-39,-1,-15,-38
COc1ccc(NC(=O)C2Cc3c(-c4cccc(C(C)=O)c4)ccnc3O2)cc1OC (stereo unspecified),13,/,46,-7,91*,/
Cc1ccc(S(=O)(=O)Nc2ccc3c(c2)C(=O)N([C@H](C)CO)C[C@H](C)[C@H](CN(C)S(=O)(=O)c2ccc(F)cc2)OCCCC[C@H](C)O3)cc1,68*,/,16,/,/,/
O=C(N[C@@H](Cc1ccccc1)C(=O)N[C@@H](Cc1ccccc1)C(=O)O)OCc1ccccc1,20,0,-11,0,3,1
C[C@@H]1CCCCO[C@@H](CN(C)S(=O)(=O)c2cccs2)[C@H](C)CN([C@@H](C)CO)C(=O)c2cc(NS(=O)(=O)c3ccc(Cl)cc3)ccc2O1,70*,/,-2,-6,/,/
Cc1cc(C(=O)COC(=O)c2ccc[nH]c2=O)c(C)n1-c1ccccc1,-35,47*,-11,7,16,-1
COc1cccc(CC(=O)Nc2nc3c(s2)C(=O)CC(C)(C)C3)c1,99*,4,8,4,-2,-20
CCOc1cc(C(=O)OC(C)C(=O)Nc2ncc(Cl)cc2Cl)ccc1OCC(=O)N1CCOCC1 (stereo unspecified),14,61*,5,-8,0,-20
CNc1ncnc2c1ncn2[C@@H]1O[C@H](CO)[C@@H](O)[C@H]1O,0,55*,-1,4,-20,/
CN(C)CCCN(C(=O)COc1ccc(Cl)cc1)c1nc2cc3c(cc2s1)OCO3,7,3,61*,5,11,50
C[C@@H]1CCCCO[C@H](CN(C)C(=O)Cc2ccccc2)[C@H](C)CN([C@H](C)CO)C(=O)c2cc(NS(=O)(=O)c3ccc(Cl)cc3)ccc2O1,44,/,10,3,/,/
C[C@@H]1CN([C@@H](C)CO)C(=O)c2cc(NC(=O)CCC(F)(F)F)ccc2O[C@@H](C)CCCCO[C@H]1CN(C)S(=O)(=O)c1cn(C)cn1,-19,/,-9,/,/,/
CC(=O)Oc1ccc(C(=O)Nc2cccnc2)cc1,-33,85*,2,-4,24,-11
Cc1ccc(C(=O)Nc2cc3ccccc3oc2=O)cc1,40,79*,79*,/,81,111*
CCOC(=O)COc1ccccc1/C=C\[N+](=O)[O-],/,15,/,/,97*,-9
C[C@@H]1CN([C@@H](C)CO)C(=O)Cc2cc(N(C)C)ccc2O[C@H]1CN(C)S(=O)(=O)c1ccc(F)cc1,7,/,-2,/,/,/
Cc1ccc(C(=O)CN(CCC(=O)O)S(=O)(=O)c2ccc([N+](=O)[O-])cc2)cc1,-19,1,-6,16,60,/
COc1ccc(C(NC(C)=O)c2cc(Cl)c3cccnc3c2O)cc1 (stereo unspecified),44,42*,9,23,90*,76*
